For orientation: IC50 means the point on the concentration scale where inhibition reaches its midpoint. Broadly, the logD is the decadic logarithm of the distribution of all forms, ionised or not, between an organic phase and buffer at a given pH. High values mean a more lipophilic compound, low ones a more hydrophilic compound. The term solubility denotes the concentration that dissolves in the medium under given conditions. Higher therefore signals much dissolved substance. For orientation: AUC means the area under the concentration-time curve, a measure of exposure. Read a high AUC as high exposure. As a reminder, the half-life is how long it takes for the measured level to halve. A lower half-life goes with fast loss. As usually defined, the bioavailability is the share of a dose that reaches the circulation, judged against a reference dose that is usually intravenous.

The values that follow come from ChEMBL document CHEMBL2046289, “Novel 2-(2-(benzylthio)-1H-benzo[d]imidazol-1-yl)acetic acids: discovery and hit-to-lead evolution of a selective CRTh2 receptor antagonist chemotype” (Bioorg Med Chem Lett, 2012).

For series [1], the target named is T1, Prostaglandin D2 receptor 2 (Homo sapiens, UniProt Q9Y5Y4).
T1 sequence (Q9Y5Y4 whole entry): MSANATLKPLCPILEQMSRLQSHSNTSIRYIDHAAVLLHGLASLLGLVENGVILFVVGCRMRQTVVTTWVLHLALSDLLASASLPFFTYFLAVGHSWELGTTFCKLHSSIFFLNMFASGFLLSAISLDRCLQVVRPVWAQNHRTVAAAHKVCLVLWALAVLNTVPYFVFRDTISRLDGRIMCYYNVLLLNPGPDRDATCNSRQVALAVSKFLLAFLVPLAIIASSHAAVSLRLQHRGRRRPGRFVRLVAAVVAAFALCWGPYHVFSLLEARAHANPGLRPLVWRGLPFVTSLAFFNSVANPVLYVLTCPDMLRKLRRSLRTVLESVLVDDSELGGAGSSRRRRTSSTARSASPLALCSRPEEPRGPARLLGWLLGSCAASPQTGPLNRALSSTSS
Kind of series: Displacement of [3H]-PGD2 from human CRTh2 receptor expressed in HEK293 cells. Type of series: cell-based. (In general: Displacement assays read how much labelled ligand stays bound in the presence of the test substance.)

In series [2] the target is T1, Prostaglandin D2 receptor 2. Kind of series: Antagonist activity at human CRTh2 receptor expressed in HEK293 cells assessed as inhibition of PGD2-induced calcium flux by FLIPR assay. Type of series: functional, cell-based.
Series [3] has the same target. Put plainly: Displacement of [3H]-PGD2 from human CRTh2 receptor expressed in HEK293 cells in presence of 0.5% human serum albumin. Type of series: cell-based.
Series [4] addresses T2, Prostaglandin D2 receptor (Homo sapiens, UniProt Q13258).
T2 sequence (Q13258 whole entry): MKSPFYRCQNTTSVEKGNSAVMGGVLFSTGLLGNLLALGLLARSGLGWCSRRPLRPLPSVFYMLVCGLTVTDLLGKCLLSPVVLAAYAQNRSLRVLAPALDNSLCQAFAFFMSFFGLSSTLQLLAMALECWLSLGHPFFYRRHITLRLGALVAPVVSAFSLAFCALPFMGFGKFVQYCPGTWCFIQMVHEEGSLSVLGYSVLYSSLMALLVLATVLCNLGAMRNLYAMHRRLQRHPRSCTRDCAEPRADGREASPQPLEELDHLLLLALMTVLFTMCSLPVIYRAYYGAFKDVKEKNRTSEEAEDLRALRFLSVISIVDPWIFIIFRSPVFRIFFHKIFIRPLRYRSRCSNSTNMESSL
Kind of series: Displacement of [3H]-PGD2 from human DP1 receptor expressed in CHO cells. Format: cell-based.

For series [5], the target named is T3, Thromboxane A2 receptor (Homo sapiens, UniProt P21731).
T3 sequence (P21731 whole entry): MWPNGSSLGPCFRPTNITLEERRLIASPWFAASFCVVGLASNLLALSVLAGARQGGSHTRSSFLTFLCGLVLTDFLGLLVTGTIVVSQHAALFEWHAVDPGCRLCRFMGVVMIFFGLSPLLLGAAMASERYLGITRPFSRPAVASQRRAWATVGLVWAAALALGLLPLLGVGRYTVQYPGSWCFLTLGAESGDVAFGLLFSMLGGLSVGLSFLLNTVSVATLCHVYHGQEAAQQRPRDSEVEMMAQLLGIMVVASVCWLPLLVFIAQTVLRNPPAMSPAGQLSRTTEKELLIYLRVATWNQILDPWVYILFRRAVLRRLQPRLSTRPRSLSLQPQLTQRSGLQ
Put plainly: Antagonist activity at human TP receptor by FLIPR assay. Format: functional.

A short description of series [6]: Lipophilicity, log D of the compound at pH 7.4. Type of series: physicochemical. Conditions: buffer.
Series [7] can be described thus: Solubility of the compound in 0.1 M HCl. Format: physicochemical. Conditions: buffer.
A short description of series [8]: Solubility of the compound in phosphate buffer at pH 7. Type of series: physicochemical.
A short description of series [9]: Solubility of the compound in Tris buffer at pH 9. Type of series: physicochemical.
Series [10] can be described thus: Stability of the compound in simulated gastric fluid assessed as compound remaining after 1 hr. Format: physicochemical. Conditions: read-out: Stability. An outline of the steps:
(§1)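 Compound incubated in simulated gastric fluid for 1 h or simulated intestinal fluid for 4 h; unchanged parent recovered quantified by LC-MS, expressed as % parent remaining.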

Series [11] in a line: Stability of the compound in simulated intestinal fluid assessed as compound remaining after 4 hrs. Conditions: read-out: Stability. Format: physicochemical. An outline of the steps:
as §1

The nature of series [12]: Metabolic stability of the compound in human plasma assessed as compound remaining after 4 hrs. Type of series: ADME, cell-free. Conditions: read-out: Stability.
Series [13] can be described thus: Intrinsic clearance in rat liver microsomes assessed per mg protein. Type of series: ADME, Microsome. As to conditions: read-out: CLH.
The nature of series [14]: Intrinsic clearance in rat hepatocytes assessed per 10^6 cells. Type of series: ADME, cell-based, Hepatocyte. Conditions: read-out: CLH.
In series [15] the target is Cytochrome P450 2D6 (Homo sapiens, UniProt P10635). Put plainly: Inhibition of CYP2D6. Format: ADME.
Sequence of Cytochrome P450 2D6 (P10635 whole entry): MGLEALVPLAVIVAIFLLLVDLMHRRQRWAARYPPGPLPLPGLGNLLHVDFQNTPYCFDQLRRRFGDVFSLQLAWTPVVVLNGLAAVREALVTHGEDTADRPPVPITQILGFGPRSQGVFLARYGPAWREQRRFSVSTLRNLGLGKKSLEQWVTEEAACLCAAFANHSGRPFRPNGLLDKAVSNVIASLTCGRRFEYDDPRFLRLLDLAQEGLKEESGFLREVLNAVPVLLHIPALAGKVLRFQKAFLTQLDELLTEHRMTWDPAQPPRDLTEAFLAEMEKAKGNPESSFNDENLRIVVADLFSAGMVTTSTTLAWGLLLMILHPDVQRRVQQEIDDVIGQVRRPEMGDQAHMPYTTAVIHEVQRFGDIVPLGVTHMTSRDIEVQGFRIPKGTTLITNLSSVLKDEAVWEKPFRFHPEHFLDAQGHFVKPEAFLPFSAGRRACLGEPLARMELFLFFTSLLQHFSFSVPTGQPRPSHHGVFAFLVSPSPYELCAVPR
In series [16] the target is T4, Cytochrome P450 3A4 (Homo sapiens, UniProt P08684). Kind of series: Inhibition of CYP3A4 using midazolam as substrate. Format: ADME.
T4 sequence (P08684 whole entry): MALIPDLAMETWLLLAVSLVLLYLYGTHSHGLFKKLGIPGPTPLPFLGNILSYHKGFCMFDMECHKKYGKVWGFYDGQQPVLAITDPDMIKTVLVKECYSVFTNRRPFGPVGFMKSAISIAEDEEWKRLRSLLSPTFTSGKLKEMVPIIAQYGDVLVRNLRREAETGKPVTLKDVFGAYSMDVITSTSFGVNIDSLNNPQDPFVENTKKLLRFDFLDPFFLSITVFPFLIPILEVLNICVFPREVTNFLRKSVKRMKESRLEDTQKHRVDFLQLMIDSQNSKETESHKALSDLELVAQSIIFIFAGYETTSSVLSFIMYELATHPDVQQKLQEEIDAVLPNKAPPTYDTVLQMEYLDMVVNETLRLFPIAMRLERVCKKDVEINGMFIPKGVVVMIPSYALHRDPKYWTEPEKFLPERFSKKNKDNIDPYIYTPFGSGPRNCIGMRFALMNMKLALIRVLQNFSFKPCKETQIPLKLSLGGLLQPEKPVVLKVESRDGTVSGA
Series [17] concerns the target T4, Cytochrome P450 3A4. Put plainly: Inhibition of CYP3A4 using testosterone as substrate. Format: ADME.
Series [18] has as its target Cytochrome P450 2C9 (Homo sapiens, UniProt P11712). Kind of series: Inhibition of CYP2C9. Format: ADME.
Series [19] is described as follows: AUC in Wistar rat at 10 mg/kg, po. More on the design: dose 10 mg/kg, route oral. Conditions: plasma. Type of series: ADME, organism-based. In outline: (§2)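 Male Wistar rats, 3 animals per experiment; intravenous dose 1 mg/kg and oral dose 10 mg/kg, each given as a solution.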
Series [20] is described as follows: Clearance in Wistar rat at 1 mg/kg, iv and 10 mg/kg, po. Format: ADME, organism-based. As to conditions: in vivo. In outline: as §2
Series [21] can be described thus: Volume of distribution at steady state in Wistar rat at 1 mg/kg, iv and 10 mg/kg, po. Type of series: ADME, organism-based. Conditions: in vivo, read-out: Vdss. In outline:
as §2

Series [22] can be described thus: Half life in Wistar rat at 1 mg/kg, iv and 10 mg/kg, po. Type of series: ADME, organism-based. Conditions: in vivo. An outline of the steps: as §2
The nature of series [23]: Oral bioavailability in Wistar rat at 10 mg/kg. Format: ADME, organism-based. As to conditions: in vivo. In outline: as §2
Series [24] in a line: Intrinsic clearance in human liver microsomes assessed per mg protein. Type of series: ADME, Microsome. As to conditions: read-out: CLH. For orientation: Liver microsomes are a subcellular fraction often used to study metabolism.

In brackets after ≈: the same amount, converted by molar mass. Where only a bound is given, the exact number is not on record here.

Sequence of Cytochrome P450 2C9 (P11712 whole entry): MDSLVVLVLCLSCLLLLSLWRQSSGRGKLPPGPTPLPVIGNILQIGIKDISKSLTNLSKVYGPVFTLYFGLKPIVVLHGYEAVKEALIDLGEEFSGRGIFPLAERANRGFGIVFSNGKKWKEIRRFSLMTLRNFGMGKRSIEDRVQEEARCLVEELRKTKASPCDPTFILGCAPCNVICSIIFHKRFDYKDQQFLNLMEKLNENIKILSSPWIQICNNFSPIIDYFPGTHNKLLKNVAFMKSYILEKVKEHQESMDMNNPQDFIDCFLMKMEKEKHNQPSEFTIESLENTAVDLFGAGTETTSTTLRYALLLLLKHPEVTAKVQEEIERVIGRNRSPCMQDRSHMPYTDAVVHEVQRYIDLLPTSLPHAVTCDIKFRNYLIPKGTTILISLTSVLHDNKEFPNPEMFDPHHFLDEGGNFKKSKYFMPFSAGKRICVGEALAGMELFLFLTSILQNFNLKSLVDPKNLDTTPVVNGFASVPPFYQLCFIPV

`COc1ccc(C(C)=O)cc1CSc1nc2ccccc2n1CC(=O)O`: the half-inhibitory concentration (IC50) was 0.008 µM in [1]; 0.025 µM in series [2]; 0.002 µM in series [3]; over 10 µM in series [4]; over 25 µM in series [5]; over 50 µM in series [15]. The 50% inhibitory concentration (IC50) in [16] is 37 µM; in series [17], over 50 µM; in series [18], 24 µM. This compound returned a log distribution coefficient (logD) in series [6] of -1.1. The solubility was determined as 575 µg/mL (≈ 1550 µM) in series [7], 602 µg/mL (≈ 1630 µM) in series [8] and 583 µg/mL (≈ 1570 µM) in [9]. Moreover, the remaining at 1 h in [10] is 92%. For the same compound, the remaining at 4 h in series [11] and in series [12] was 100% each time. In [13], the microsomal CLint worked out at 17 µL/min/mg. In addition, the hepatocyte CLint in series [14] came out at 10 µL/min/1e6 cells. In series [19], the AUC turned out to be 2360 ng·h/mL. The compound further returned a clearance in series [20] of 20 mL/min/kg. The Vd in series [21] turned out to be 1.1 L/kg. Further, in [22], the half-life is 2.5 h. This compound came in with a bioavailability in series [23] of 27%.

For the compound `COc1ccc(C(C)=O)cc1CSc1nc2cc(F)ccc2n1CC(=O)O`, the IC50 in series [1] is 0.002 µM; in series [2], 0.005 µM; in series [3] it was 0.014 µM; in series [4], over 10 µM; in series [5], over 25 µM; in series [15], over 50 µM. Also, the IC50 in series [16] was 10 µM; in [17] it was 15 µM; in series [18], over 50 µM. The same compound registered a logD in [6] of -0.8. Also, the figures for the solubility in series [7], in series [8] and in [9] were 484 µg/mL (≈ 1250 µM), 399 µg/mL (≈ 1030 µM) and 583 µg/mL (≈ 1500 µM), respectively. Besides, in [10], the remaining at 1 h is 95%. Further, the remaining at 4 h in series [11] and in [12] was 100% in each case. The microsomal CLint stood at 60 µL/min/mg in [13] and 13 µL/min/mg in series [24]. Moreover, in series [14], the hepatocyte CLint was 20 µL/min/1e6 cells. Also, in series [19], the AUC is 919 ng·h/mL. In series [20], this compound registered a clearance of 36 mL/min/kg. The Vd in series [21] came to 1.2 L/kg. This compound also showed a half-life in [22] of 0.9 h. In series [23], this compound had a bioavailability of 19%.

Take `CCCCNC(=O)c1ccc(OC)c(CSc2nc3cc(F)ccc3n2CC(=O)O)c1`: the concentration for half-maximal inhibition (IC50) in series [1] was 0.016 µM; in [2], 0.015 µM; in series [3] it was 0.081 µM; in series [4], over 10 µM; in [15] it was over 50 µM; in series [16], 4 µM. The IC50 in series [17] amounted to 7 µM; in series [18], 6 µM. The log distribution coefficient (logD) in [6] worked out at 0.1. Further, the figures for the solubility in [7], in series [8] and in series [9] were 670 µg/mL (≈ 1500 µM), 719 µg/mL (≈ 1610 µM) and over 750 µg/mL, respectively. The remaining at 1 h in [10] was 94%. The results for the remaining at 4 h in series [11] and in series [12] were 78% and 100%, respectively. For the same compound, the values for the microsomal CLint in series [13] and in series [24] were 60 µL/min/mg and 7 µL/min/mg, respectively. For the same compound, the hepatocyte CLint in series [14] came to 6 µL/min/1e6 cells.
